Screens from PubChem.
This is a sample that favours compounds with a hit; in the whole collection about 2.7% have one here.
HIV Env fusion: inhibitors of HIV Env-mediated cell fusion; HeLa-JRFL Env/CEM21 cell fusion, luciferase; inhibition, % at 12.3 µM; 360,000 compounds, 1.1% hits;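 active means mean replicate inhibition score of at least 50 and every replicate individually at or above 50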;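 further: 0% = plate neutral controls and 100% = maraviroc near 300 nM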
F508del corr: correctors of CFTR F508del function in bronchial epithelial cells; CFBE cells, YFP halide quenching; stimulated with forskolin plus potentiator P3; % fluorescence drop versus neutral controls; activity (quench increase), % at 7.58 µM; 350,000 compounds, 0.36% hits;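 active means mean added fluorescence quench of at least 8% versus neutral control, with both replicates also reaching 8%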;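 further: cells transiently co-express mutant CFTR-F508del with the halide-sensitive YFP; corrector assay measuring rescue of mutant channel to the surface after 24 h compound exposure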
E-selectin induc: E-selectin induction on HUVECs; P16581; HUVEC E-selectin immunofluorescence imaging; normalized: neutral wells 0, TNF-alpha wells 100; activation, % at 7.58 µM; 260,000 compounds, 0.37% hits;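 active means mean E-selectin-positive cell signal at least 10% of the positive control, reached in at least 60% of replicates, without over 20% cell loss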
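Read-out: % PE-positive cells | Test system: HUVEC | Doses: One compound dose added by pin transfer | Buffer or medium: EGM-2 over gelatin coat | Signal: Immunofluorescence imaging | Benchmarks: TNF-alpha, DMSO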
S100A4 inh HTS: S100A4-myosin IIA interaction inhibition; P26447; S100A4/TAMRA-MyoIIA peptide fluorescence polarization; inhibition, % at 10.7 µM; 360,000 compounds, 0.14% hits; AID 652163;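 active means mean inhibition of at least 70% across replicates, with every replicate also reaching that level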
Target sequence (P26447 whole entry, looked up): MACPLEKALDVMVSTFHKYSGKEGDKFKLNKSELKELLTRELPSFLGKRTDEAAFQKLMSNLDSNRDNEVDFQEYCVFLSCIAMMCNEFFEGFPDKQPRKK
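assay system = human S100A4 monomer with TAMRA-labelled myosin IIA peptide | also added = labelled myosin peptide probe, 5 nM | incubation = 5 min between mix addition and reading | control set = DMSO and TFP controls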
FGF22 binding: binders of recombinant human FGF22 by thermal shift. activity (Tm shift, normalised), % at 9.99 µM. 340,000 compounds, 1.5% hits. SYPRO orange fluorescence; percent of sucrose octasulfate shift, DMSO zero. AID 651658;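 active means mean Tm shift, scaled 0 neutral to 100 positive control, at about 1.3% or above, every replicate too, limit read from the data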
Target sequence (Q9HCT0 whole entry, looked up): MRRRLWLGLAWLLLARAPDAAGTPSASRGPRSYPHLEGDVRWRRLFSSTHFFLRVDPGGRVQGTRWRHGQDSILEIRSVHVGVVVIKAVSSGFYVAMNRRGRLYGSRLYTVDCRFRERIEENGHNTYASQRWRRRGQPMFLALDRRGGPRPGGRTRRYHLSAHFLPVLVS
An asterisk follows results filed as active; ? = inconclusive; . = not tested or not shown; [ ] = remark or other dose.

SMILES	HIV Env fusion	F508del corr	E-selectin induc	S100A4 inh HTS	FGF22 binding
CS(=O)(=O)Nc1ccc2c(c1)[C@@H]1C[C@H](CC(=O)NCc3ccccc3)O[C@H](CO)[C@@H]1O2	-19[16.7 µM]	1	0	-32	0
COc1ccc2c(c1)CCc1c(C(=O)Nc3ccn(Cc4ccc(C)cc4)n3)noc1-2	.	-1	.	-5	28*
CCC(CC)NC(=O)Nc1ccc(F)c(Cl)c1	9	.	27*	1	0
O=C(NC1CCC1)[C@H]1[C@H](CO)[C@H]2Cn3c(ccc(C4=CCCCC4)c3=O)[C@H]2N1C(=O)C1CCOCC1	.	.	0	6	0
Cn1c(CN2CCCC2)c(C#N)c2ccccc21	-52	1	.	4	43*
Cc1sc2nc(C(C)C)nc(SCC(=O)N3CCN(C(=O)c4ccco4)CC3)c2c1C	62*	.	.	.	.
O=C(Nc1ccc(Cl)cc1)N[C@@H]1CC[C@@H](CCn2cc(-c3ccccc3F)nn2)O[C@@H]1CO	-15[16.7 µM]	-1	0	3	0
CCNC(=O)C[C@@H]1CC[C@@H]2[C@H](COc3ccc(NC(=O)Nc4cccc(OC)c4)cc3C(=O)N2C)O1	-14[16.7 µM]	1	0	.	0
C[C@H](CO)N1C[C@H](C)[C@@H](CN(C)S(=O)(=O)c2ccc(Cl)cc2)OCCCC[C@H](C)Oc2ccc(NS(C)(=O)=O)cc2C1=O	-3[16.7 µM]	-1	0	-13	0
C[C@@H]1CN([C@H](C)CO)C(=O)CCCn2cc(nn2)CO[C@@H]1CN(C)C(=O)OCc1ccccc1	26[16.7 µM]	-3	0	.	.
Fc1ccc(-c2nnc(CN3CCN(c4ncc(C(F)(F)F)cc4Cl)CC3)o2)cc1	68*	.	-1	.	.
COc1ccc2c3c([nH]c2c1)[C@@H](CO)N(C(=O)Nc1ccc(F)cc1)CC31CCN(S(=O)(=O)c2ccccc2)CC1	.	5	-1	.	.
COc1ccc2c3c(n(C)c2c1)[C@H](CO)NCC31CCN(CC2CC2)CC1	-9[16.7 µM]	-2	0	-3	-1
C[C@@H]1CN([C@H](C)CO)C(=O)c2ccccc2-c2ccccc2CO[C@H]1CN(C)C(=O)Oc1ccccc1	.	4	0	94*	0
CCC(=O)Nc1cc(C(=O)O)ccc1Sc1ccc(C)cc1	16	-1	.	-1	0
Cc1ccc(S(=O)(=O)N(C)C[C@@H]2Oc3ccc(NC(=O)Nc4c(C)noc4C)cc3C(=O)N([C@H](C)CO)C[C@H]2C)cc1	11[16.7 µM]	2	1	-3	0
CC(C)NC(=O)Nc1ccc2c(c1)CC(=O)N([C@@H](C)CO)C[C@@H](C)[C@@H](CN(C)Cc1ccc(C(=O)O)cc1)O2	.	1	21	-18	0
C[C@@H]1CCCCO[C@H](CN(C)S(=O)(=O)c2cccs2)[C@@H](C)CN([C@H](C)CO)C(=O)c2cc(NS(=O)(=O)c3ccc(Cl)cc3)ccc2O1	-2[16.7 µM]	1	.	-3	1.6*
C[C@@H]1CCCCO[C@H](CN(C)Cc2ccncc2)[C@@H](C)CN([C@H](C)CO)C(=O)c2cc(NC(=O)Nc3ccccc3)ccc2O1	-2[16.7 µM]	0	0	7	0
COc1ccc(CCN2C(=O)C(Oc3ccccc3)C2c2ccc3c(c2)OCO3)cc1 (stereo not given)	16	2	3	.	.
CN1/C(=C\C=C2/SC(=S)NC2=O)C(C)(C)c2ccccc21	32	25*	?	104*	0
COC(=O)[C@@H](NC(=O)/C=C/c1ccc(OC)cc1)C(C)C	4	0	5	-3	43*
O=C(CSc1nc2ccccc2c(=O)n1-c1ccc(F)cc1F)NC1CC1	29	2	0	0	43*
C[C@H]1CN([C@@H](C)CO)C(=O)c2cc(N(C)C)ccc2O[C@@H]1CN(C)Cc1ccc(Cl)c(Cl)c1	47[16.7 µM]	-1	0	-6	0
Cc1cc2c(=O)n(Cc3ccco3)c(SCC(=O)c3ccc(Cl)s3)nc2s1	76*	.	.	.	.
SMILES	HIV Env fusion	F508del corr	E-selectin induc	S100A4 inh HTS	FGF22 binding
O=C(Cc1ccccn1)NCC[C@@H]1CC[C@@H](NC(=O)c2ccccc2F)[C@@H](CO)O1	-9[16.7 µM]	3	0	-8	0
C[C@@H]1CN([C@@H](C)CO)C(=O)c2cc(NC(=O)c3ccncc3)ccc2O[C@H]1CN(C)Cc1ccncc1	67*[16.7 µM]	7	0	-5	0
CC1=Nc2ccc(Br)cc2C(c2ccccc2)N1CC(=O)NN (stereo not given)	19	-2	0	3	43*
CC(C)CC#Cc1cnc2c(c1)C(=O)N([C@@H](C)CO)C[C@@H](C)[C@H](CN(C)C(=O)c1ccc(F)cc1)O2	22[16.7 µM]	-1	1	-9	0
Cc1ccc(NC(=O)CN2C(=O)N/C(=C/c3ccccc3OCc3cccc(C(=O)O)c3)C2=O)cc1	-16	1	.	4	.
C=CCN1C(=S)CC(c2ccccc2)=Nc2ccccc21	92*	1	.	-1	0
C/C(N)=C(/C#N)C(=O)CSc1nnc(Nc2c(C)cccc2C)s1	-25	-3	1	-2	43*
CC(C)NC(=O)N(C)C[C@@H]1Oc2ccc(NC(=O)Cc3cn(C)c4ccccc34)cc2C(=O)N([C@H](C)CO)C[C@H]1C	.	2	49*	-8	0
CCc1noc(C)c1C(=O)N1CCN(c2cccc(C)c2C)CC1	2	-1	0	-4	0
CCOc1ccc(S(=O)(=O)NCc2cccnc2)c2ccccc12	4	2	.	-4	1
CC(=O)Nc1ccc(NC2=Nc3ccccc3N3C2=Nc2c(c(C)nn2-c2ccccc2)C3c2ccccc2)cc1 (stereo not given)	?	.	.	1	.
C[C@@H]1CN([C@@H](C)CO)C(=O)Cc2cc(NS(C)(=O)=O)ccc2O[C@H]1CN(C)S(=O)(=O)c1ccc(Cl)cc1	-33[16.7 µM]	-1	-8	-17	0
O=C(NC1CCCC1)C1C(c2ccc(C(F)(F)F)cc2)=Nc2ccccc2N1C(=O)c1ccccc1 (stereo not given)	-41	-1	136*	-2	0
COc1ccc(/C=N/NC(=O)c2c(C)nc3ccc(Cl)cn23)cc1OC	7	2	0	-9	0
Cc1ccccc1-n1c(=O)c2ccccc2n2cnnc12	83*	.	.	.	.
CO[C@@H]1CN(C)C(=O)c2cc(NS(C)(=O)=O)ccc2OC[C@@H](C)NC[C@@H]1C	.	-2	0	-3	.
COc1ccccc1CCc1nnc(CCC(=O)NCCOc2cccnc2)o1	15	4	.	-5	44*
